Series [1] in a line: Cytotoxicity against HEK293T cells expressing FXR and beta-lactamase genes assessed as inhibition of cell viability at 40 uM after 16 hrs by CellTiter-Glo luminescent assay relative to control. Format: cell-based, HEK-293T. Particulars: human, read-out: INH. The procedure, abridged: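 Viability run alongside the agonist assay in the same GeneBLAzer FXR HEK 293T cells: 20,000 cells/well in phenol red-free DMEM with 2% charcoal/dextran-treated FBS, 0.5% DMSO, 16 h at 37°C. Cooled 20 min, then CellTiter-Glo added for 20 min in dark; luminescence read.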

Series [2] concerns the target T1, Bile acid receptor (Homo sapiens) (UniProt Q96RI1).
T1 sequence (whole entry): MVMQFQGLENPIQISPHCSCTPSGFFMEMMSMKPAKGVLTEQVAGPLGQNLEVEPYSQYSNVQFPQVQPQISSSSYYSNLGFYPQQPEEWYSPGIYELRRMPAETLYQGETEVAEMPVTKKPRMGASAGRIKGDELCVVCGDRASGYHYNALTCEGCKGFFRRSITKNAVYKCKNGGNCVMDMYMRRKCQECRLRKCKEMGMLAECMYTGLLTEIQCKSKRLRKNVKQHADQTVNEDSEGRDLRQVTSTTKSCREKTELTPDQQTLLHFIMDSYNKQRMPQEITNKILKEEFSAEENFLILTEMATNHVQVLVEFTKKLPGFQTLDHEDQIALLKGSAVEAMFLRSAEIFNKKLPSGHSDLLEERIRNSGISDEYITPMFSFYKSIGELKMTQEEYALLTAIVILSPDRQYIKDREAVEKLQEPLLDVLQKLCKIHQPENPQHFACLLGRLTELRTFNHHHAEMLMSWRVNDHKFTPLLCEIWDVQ
Nature of the series: Antagonist activity at human GST-tagged FXR at 164 nM after 20 mins by TR-FRET assay relative to control.

In series [3] the target is T1, Bile acid receptor (Homo sapiens). Nature of the series: Inhibition of GW4064-induced transactivation of FXR (unknown origin) expressed in HEK293T cells at 40 uM after 16 hrs by beta-lactamase reporter gene assay relative to control. Format: cell-based. Particulars: HEK-293T.
Series [4] shares this target. The series is described as follows: Agonist activity at FXR (unknown origin) expressed in HEK293T cells after 16 hrs by beta-lactamase reporter gene assay relative to control. Format: cell-based. Particulars: HEK-293T.
For series [5] the target is unchanged. Nature of the series: Ratio of E16 IC50 to compound IC50 for human GST-tagged FXR after 20 mins by TR-FRET assay.
Series [6] has the same target. The series is described as follows: Antagonist activity at human GST-tagged FXR at 493 nM after 20 mins by TR-FRET assay relative to control.
For series [7] the target is unchanged. The series is described as follows: Agonist activity at human FXR.
The target is the same in series [8]. Nature of the series: Inhibition of GW4064-induced transactivation of FXR (unknown origin) expressed in HEK293T cells at 1 uM after 16 hrs by beta-lactamase reporter gene assay relative to control. The class given is cell-based. Particulars: HEK-293T.
Series [9] has the same target. Nature of the series: Antagonist activity at human GST-tagged FXR at 40 uM after 20 mins by TR-FRET assay relative to control.
Series [10] shares this target. Nature of the series: Antagonist activity at human GST-tagged FXR at 13.3 uM after 20 mins by TR-FRET assay relative to control.
Series [11] deals with T2, Bile acid receptor (Homo sapiens, UniProt Q96RI1).
T2 sequence (Q96RI1 whole entry): T1 sequence (whole entry)
The series is described as follows: Inhibition of GW4064-induced transactivation of FXR (unknown origin) expressed in HEK293T cells after 16 hrs by beta-lactamase reporter gene assay. Format: cell-based, HEK-293T.

Series [12] concerns the target T2, Bile acid receptor. Nature of the series: Antagonist activity at human GST-tagged FXR after 20 mins by TR-FRET assay.
Series [13] addresses T1, Bile acid receptor (Homo sapiens). Nature of the series: Antagonist activity at human GST-tagged FXR at 4.4 uM after 20 mins by TR-FRET assay relative to control.

Structures are written as SMILES. pIC50: −log10 of the molar value. The source made the active and inactive calls. No cut-off for these calls is given here. Some results are limits rather than exact numbers.

Consider `C[C@H](CCC(=O)O)[C@H]1CC[C@H]2[C@@H]3CC[C@@H]4C[C@H](O)CC[C@]4(C)[C@H]3CC[C@]12C` [LITHOCHOLIC ACID], for which the cytotoxicity at 16 h, 40 µM in series [1] is below 5%.
Turning to `Cc1ccc(-c2nn(-c3cccc(C(F)(F)F)c3)cc2C(=O)Nc2ccc(C)c(S(=O)(=O)N3CCOCC3)c2)cc1`, the figures for the inhibition in [2] and in series [3] were 77.5% and 54.8%, respectively. Further, the cytotoxicity at 16 h, 40 µM in [1] came out at 7.3%. Further, in [4], the outcome was inactive. Moreover, in [5], the Ratio IC50 was 3.
As for `COc1cccc(Cn2cc(C(=O)Nc3ccc(C)c(S(=O)(=O)N4CCOCC4)c3)c(-c3cccc(OC)c3)n2)c1`, the inhibition in series [6] was determined as 114%; in series [3], 89.4%. The cytotoxicity at 16 h, 40 µM in [1] was below 5%. In addition, the outcome in series [4] was inactive.
Consider `Cc1ccc(-c2nn(-c3cccc(Cl)c3)cc2C(=O)Nc2ccc(C)c(S(=O)(=O)N3CCOCC3)c2)cc1`, for which the inhibition was determined as 99.3% in series [2] and 60.6% in [3]. In addition, the cytotoxicity at 16 h, 40 µM in series [1] is below 5%. Further, the outcome in [4] was inactive. Further, the Ratio IC50 in series [5] came to 3.
Consider `COc1cccc(Cn2cc(C(=O)Nc3ccc(C)c(S(=O)(=O)N4CCOCC4)c3)c(-c3ccc(C(F)(F)F)cc3)n2)c1`, for which the results for the inhibition in series [2] and in series [3] were 109% and 97.6%, respectively. Moreover, in series [1], the cytotoxicity at 16 h, 40 µM is below 5%. The result in series [4] was inactive.
As to `O=C(Nc1cccc(S(=O)(=O)N2CCOCC2)c1)c1cn(-c2ccccc2)nc1-c1ccccc1`, the result in series [7] was inactive. The results for the inhibition in series [6] and in [3] were 44.4% and 54.9%, respectively. In addition, the cytotoxicity at 16 h, 40 µM in series [1] came to 7.1%.
Turning to `COc1cccc(Cn2cc(C(=O)N(C)c3ccc(C)c(S(=O)(=O)N4CCOCC4)c3)c(-c3cccc(OC)c3)n2)c1`, the values for the inhibition in series [3] and in series [9] were 23.8% and 69.7%, respectively. Moreover, the cytotoxicity at 16 h, 40 µM in [1] was 19.7%. For the same compound, the inhibition entry in series [8] was “inactive”. In addition, the result in series [4] was inactive.
As to `COCCc1nn(C(C)C)cc1C(=O)Nc1ccc(C)c(S(=O)(=O)N2CCOCC2)c1`, the inhibition is 62.5% in series [3] and 98.2% in series [9]. For the same compound, in [1], the cytotoxicity at 16 h, 40 µM was below 5%. In [4], the outcome was inactive.
Regarding `Cc1ccc(-c2nn(-c3ccccc3)cc2C(=O)Nc2cccc(S(=O)(=O)N3CCOCC3)c2)cc1`, the result in series [7] was inactive. Moreover, the inhibition is 27.5% in series [6] and 32.8% in series [3]. For the same compound, the cytotoxicity at 16 h, 40 µM in series [1] worked out at 5.4%.
As for `Cc1ccc(-c2nn(Cc3cccc(C(F)(F)F)c3)cc2C(=O)Nc2ccc(C)c(S(=O)(=O)N3CCOCC3)c2)cc1`, the inhibition in series [2] was 99.2%; in [3], 93.4%. In [1], the cytotoxicity at 16 h, 40 µM is below 5%. Also, the outcome in series [4] was inactive.
`Cc1ccc(-c2nn(-c3ccc(Cl)cc3Cl)cc2C(=O)Nc2ccc(C)c(S(=O)(=O)N3CCOCC3)c2)cc1`: the inhibition was determined as 120% in series [2] and 89.9% in [3]. The cytotoxicity at 16 h, 40 µM in series [1] is below 5%. Also, the result in series [4] was inactive. The Ratio IC50 in series [5] is 3.
With `Cc1cccc(-n2ncc(C(=O)Nc3cccc(S(=O)(=O)N4CCOCC4)c3)c2C)c1`, the values for the inhibition in series [10] and in series [3] were 85.1% and 66.9%, respectively. Besides, the outcome in series [7] was inactive. Besides, the negative logarithm of the IC50 (pIC50) against Bile acid receptor [11] was 4.53; at Bile acid receptor [12], 5.18. In addition, the cytotoxicity at 16 h, 40 µM in [1] is below 5%.
Regarding `CC(C)c1onc(-c2c(Cl)cccc2Cl)c1COc1ccc(/C=C/c2cccc(C(=O)O)c2)c(Cl)c1`, the cytotoxicity at 16 h, 40 µM in series [1] is below 5%.
As for `Cc1ccc(-c2nn(-c3ccc(F)cc3)cc2C(=O)Nc2ccc(C)c(S(=O)(=O)N3CCOCC3)c2)cc1`, the inhibition was found to be 95% in series [6] and 72% in series [3]. Also, the cytotoxicity at 16 h, 40 µM in series [1] is 18.5%. In addition, the result in series [4] was inactive. Besides, in series [5], the Ratio IC50 was 3.
In the case of `Cc1ccc(-c2nn(-c3ccccc3)cc2C(=O)Nc2ccc(C)c(S(=O)(=O)N3CCOCC3)c2)cc1`, the inhibition in series [2] was 100%; in [3], 77.2%. The result in series [7] was inactive. Further, the cytotoxicity at 16 h, 40 µM in [1] was determined as 17.9%.
For `Cc1ccc(-c2nn(C(C)C)cc2CNc2ccc(C)c(S(=O)(=O)N3CCOCC3)c2)cc1`, the inhibition in [10] worked out at 99.5%; in [3] it was 36.8%. For the same compound, in [1], the cytotoxicity at 16 h, 40 µM worked out at 10.5%. Besides, the inhibition result in [8] was “inactive”. Further, the result in series [4] was inactive.
For `Cc1ccc(NC(=O)c2cnn(-c3cccnc3)c2)cc1S(=O)(=O)N1CCOCC1`, the inhibition in [10] was found to be 18.8%; in series [3], 16.1%. For the same compound, in series [7], the result was inactive. In addition, in series [1], the cytotoxicity at 16 h, 40 µM was found to be 27.9%.
On to `O=C(Nc1ccc(S(=O)(=O)N2CCOCC2)cc1)c1cn(-c2ccccc2)nc1-c1ccc(F)cc1`, for which the inhibition was 21.2% in series [2] and 34.7% in series [3]. Besides, the result in series [7] was inactive. The cytotoxicity at 16 h, 40 µM in series [1] is below 5%.
Consider `Cc1ccc(-c2nn(C(C)C)cc2C(=O)N(C)c2ccc(C)c(S(=O)(=O)N3CCOCC3)c2)cc1`, for which the inhibition stood at 86.4% in [3] and 133% in series [9]. Besides, in series [1], the cytotoxicity at 16 h, 40 µM amounted to 15%. The inhibition result in [8] is “inactive”. Besides, in series [4], the result was inactive.
`COCCc1nn(Cc2cccc(OC)c2)cc1C(=O)Nc1ccc(C)c(S(=O)(=O)N2CCOCC2)c1`: the inhibition worked out at 114% in [10] and 95.9% in [3]. In addition, the cytotoxicity at 16 h, 40 µM in series [1] is below 5%. Further, in series [4], the outcome was inactive.
In the case of `Cc1ccc(-c2nn(C(C)C)cc2C(=O)Nc2ccc(C)c(S(=O)(=O)N3CCOCC3)c2)cc1`, the figures for the inhibition in series [13] and in [3] were 131% and 99.1%, respectively. In addition, the cytotoxicity at 16 h, 40 µM in series [1] was below 5%. In addition, in [4], the result was inactive.
`Cc1ccc(NC(=O)c2c(C)nn(-c3ccccc3)c2C)cc1S(=O)(=O)N1CCOCC1`: the figures for the inhibition in series [10] and in series [3] were 70.6% and 99%, respectively. For the same compound, the outcome in [7] was inactive. In addition, the values for the pIC50 on Bile acid receptor [11] and against Bile acid receptor [12] were 4.93 and 5.48, respectively. Moreover, the cytotoxicity at 16 h, 40 µM in series [1] was 47.4%.
Regarding `O=C(Nc1ccc(S(=O)(=O)N2CCOCC2)cc1)c1cn(-c2ccccc2)nc1-c1ccccc1`, the result in series [7] was inactive. For the same compound, the inhibition was determined as 12.7% in series [6] and 18.6% in series [3]. In addition, the cytotoxicity at 16 h, 40 µM in [1] is 7.4%.
In the case of `Cc1ccc(NC(=O)c2cnn(-c3ccccc3)c2C(F)(F)F)cc1S(=O)(=O)N1CCOCC1`, the inhibition in series [10] is 99.8%; in series [3], 101%. The result in series [7] was inactive. For the same compound, the negative-log IC50 (pIC50) against Bile acid receptor [11] is 4.93; on Bile acid receptor [12] it was 6.00. In addition, the cytotoxicity at 16 h, 40 µM in [1] is 51.3%.
Turning to `Cc1ccc(NC(=O)c2cn(C(C)C)nc2-c2ccc(C(F)(F)F)cc2)cc1S(=O)(=O)N1CCOCC1`, the inhibition in series [13] was 133%; in series [3] it was 100%. Further, the cytotoxicity at 16 h, 40 µM in [1] came to 19.5%. Moreover, the result in series [4] was inactive.
Consider `O=C(Nc1ccc(F)c(S(=O)(=O)N2CCOCC2)c1)c1cnn(-c2ccccc2)c1`, for which the inhibition was 83.8% in series [10] and 80.3% in [3]. Further, the outcome in [7] was inactive. The pIC50 at Bile acid receptor [11] was 5.03; on Bile acid receptor [12], 5.08. The cytotoxicity at 16 h, 40 µM in series [1] is 27.4%.
Take `O=C(Nc1cccc(S(=O)(=O)N2CCOCC2)c1)c1cn(-c2ccccc2)nc1-c1ccc(F)cc1`: the outcome in [7] was inactive. For the same compound, the results for the inhibition in series [6] and in series [3] were 53.3% and 42.6%, respectively. The cytotoxicity at 16 h, 40 µM in series [1] was found to be 16.3%.
Take `Cc1ccc(-c2nn(CCCCO)cc2C(=O)Nc2ccc(C)c(S(=O)(=O)N3CCOCC3)c2)cc1`: the values for the inhibition in [6] and in [3] were 89.3% and 97.6%, respectively. The cytotoxicity at 16 h, 40 µM in series [1] was found to be 5.9%. The result in series [4] was inactive.

The values are drawn from ChEMBL document CHEMBL3259745, “Identification of trisubstituted-pyrazol carboxamide analogs as novel and potent antagonists of farnesoid X receptor” (Bioorg Med Chem, 2014).
